Residue numbers refer to the chain shown, from its start.
Tests used:
[1] = molecular target: T1, serine hydrolases in THP-1 cells (Homo sapiens, UniProt P08910); experiment: ABPP-SILAC; assay type: cell-based
T1 sequence (P08910 1-425): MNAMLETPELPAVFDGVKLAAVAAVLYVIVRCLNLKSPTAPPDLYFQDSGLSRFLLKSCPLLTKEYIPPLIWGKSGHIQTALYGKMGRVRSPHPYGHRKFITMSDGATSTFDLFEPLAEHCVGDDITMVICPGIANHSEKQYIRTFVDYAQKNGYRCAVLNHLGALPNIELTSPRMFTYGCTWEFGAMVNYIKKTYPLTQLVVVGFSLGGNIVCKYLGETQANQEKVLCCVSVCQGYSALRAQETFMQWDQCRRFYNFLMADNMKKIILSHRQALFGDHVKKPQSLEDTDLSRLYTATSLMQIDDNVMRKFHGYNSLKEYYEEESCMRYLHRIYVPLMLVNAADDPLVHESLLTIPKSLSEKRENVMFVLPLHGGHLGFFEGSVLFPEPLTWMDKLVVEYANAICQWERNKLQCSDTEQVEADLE

[2] = tested on: serine hydrolases in THP-1 cells; experiment: ABPP-SILAC; assay type: cell-based, human; details: 1 μM, 4 h, THP-1 cells
[3] = tested on: THP-1 cells; experiment: Targeted LC-MS of; assay type: cell-based, human; details: 4 h
Outline: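 THP-1 cells (6 million in 10 mL) incubated with test compound or DMSO for 4 h at 37 °C, 5% CO₂. Cells washed twice with ice-cold DPBS and stored at −80 °C, then analysed by targeted LC-MS metabolomics for lyso-PS and PS species.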

[4] = molecular target: T2, ABHD12 (Homo sapiens, UniProt Q8N2K0); experiment: Gel-based competitive ABPP; assay type: cell-based; details: 24 h treatment, JJH350 probe
T2 sequence (Q8N2K0 1-398): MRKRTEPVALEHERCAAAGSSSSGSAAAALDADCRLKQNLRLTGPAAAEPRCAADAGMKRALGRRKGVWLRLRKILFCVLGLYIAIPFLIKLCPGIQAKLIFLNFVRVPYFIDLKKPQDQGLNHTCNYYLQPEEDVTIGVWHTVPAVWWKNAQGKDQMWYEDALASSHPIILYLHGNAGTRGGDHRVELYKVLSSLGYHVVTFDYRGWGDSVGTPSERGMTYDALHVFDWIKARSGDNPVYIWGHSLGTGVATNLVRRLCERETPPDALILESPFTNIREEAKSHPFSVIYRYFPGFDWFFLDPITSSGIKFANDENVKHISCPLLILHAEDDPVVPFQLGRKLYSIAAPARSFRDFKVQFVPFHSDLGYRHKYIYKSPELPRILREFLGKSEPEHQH
Outline: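 PBMCs collected from the gradient interface, red cells lysed (5 min, room temperature) and plated in DPBS at 2.26 × 10⁵ cells/cm²; adherent monocytes attach within 1–2 h. After in situ treatment, proteome (1 mg/mL) labelled with JJH350 (2 μM final, 45 min, 37 °C), clicked and run on gel. ABHD12 band intensity is normalised to the control sample (100%).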

[5] = molecular target: T3, ABHD2 (Mus musculus, UniProt Q9QXM0); experiment: Quantitative MS-ABPP of brain membrane proteome from treated mice: ABHD2; assay type: in vivo; details: 30 mg/kg, i.p., 4 h
T3 sequence (Q9QXM0 1-425): T1 sequence (P08910 1-425) with K194R, L198Q, L412S, V420M, D423E
Outline: (§1)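 Mice dosed i.p. with test compound (30 mg/kg) or vehicle and killed after 4 h (isoflurane, then cervical dislocation). Brain membrane serine hydrolase activities quantified by MS-based ABPP. Each protein's value is the mean of median peptide ratios (treated vs vehicle) ± SEM, from n = 4 or 3 independent samples per compound.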

[6] = molecular target: T4, PLA2G6 (Mus musculus, UniProt P97819); experiment: Quantitative MS-ABPP of brain membrane proteome from treated mice: PLA2G6; assay type: in vivo; details: 30 mg/kg, i.p., 4 h
T4 sequence (P97819 1-807): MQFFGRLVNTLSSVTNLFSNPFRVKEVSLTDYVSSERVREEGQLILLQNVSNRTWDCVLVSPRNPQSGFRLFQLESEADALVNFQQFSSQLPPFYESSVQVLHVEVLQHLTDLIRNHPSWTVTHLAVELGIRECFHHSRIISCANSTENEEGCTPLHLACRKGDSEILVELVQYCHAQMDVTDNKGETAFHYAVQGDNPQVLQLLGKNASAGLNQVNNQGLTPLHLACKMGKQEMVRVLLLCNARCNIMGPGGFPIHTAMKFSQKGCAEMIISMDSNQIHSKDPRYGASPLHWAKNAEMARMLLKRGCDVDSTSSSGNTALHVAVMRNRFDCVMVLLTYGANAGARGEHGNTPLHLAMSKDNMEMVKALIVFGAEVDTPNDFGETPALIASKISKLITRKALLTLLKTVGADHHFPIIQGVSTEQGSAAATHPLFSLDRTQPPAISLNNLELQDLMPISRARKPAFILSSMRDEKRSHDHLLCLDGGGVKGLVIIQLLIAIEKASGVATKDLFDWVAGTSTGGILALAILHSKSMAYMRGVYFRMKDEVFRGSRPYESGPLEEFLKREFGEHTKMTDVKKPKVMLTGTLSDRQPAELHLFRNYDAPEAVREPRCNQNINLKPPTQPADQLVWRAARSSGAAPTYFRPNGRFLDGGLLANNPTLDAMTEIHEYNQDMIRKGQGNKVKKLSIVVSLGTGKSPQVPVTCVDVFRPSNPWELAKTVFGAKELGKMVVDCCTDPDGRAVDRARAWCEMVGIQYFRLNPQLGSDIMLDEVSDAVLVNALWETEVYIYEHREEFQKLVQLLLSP
Outline: as §1

[7] = molecular target: T5, mouse PLA2G6 (Mus musculus, UniProt P97819); experiment: Competitive gel ABPP; assay type: biochemical; details: membrane lysate 1 mg/mL of transfected HEK293T cells, FP-Rh
T5 sequence (P97819 1-807): T4 sequence (P97819 1-807)
Outline: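 HEK293T cells transiently transfected with mouse PLA2G6 cDNA (pCMV-SPORT6); membrane lysate (1 mg/mL) prepared. Lysate pre-exposed to test compound, then labelled with FP-Rh (1 μM final, 45 min, 37 °C). Gel band intensity compared with a control-treated sample.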

[8] = tested on: LCMV clone 13; details: mouse, in vivo

FC(F)(F)Oc1ccc(Oc2ccnc(N3CCC(NC(=S)Nc4cccnc4)CC3)c2Cl)c(Cl)c1 [DO264, N-3-pyridyl-N’-(1-[3-chloro-4-{2-chloro-4-(trifluoromethoxy)phenoxy}pyridine-2-yl]piperidin-4-yl)thiourea]
inhibition of human ABHD2 in situ [1]: did not inhibit | effect on activity of other serine hydrolases [2]: without affecting the activity of other serine hydrolases | 20:4 PS lipids of THP-1 cells ([3]; 0.001-1 μM): concentration-dependent increase | lyso-PS content of THP-1 cells ([3]; DO264 0.001-1 μM, (S)-DO271 1 μM): substantial elevations | ABHD12 activity in primary human macrophages [4]: inhibits ABHD12 activity | reduction in ABHD2 activity in treated mice [5]: 40-50% | reduction in PLA2G6 activity in treated mice [6]: 40-50% | inhibition of recombinantly expressed PLA2G6 [7]: nor did the compound inhibit | pathological response to Cl13 infection, in comparison to (S)-DO271 [8]: heightened pathology | pro-inflammatory chemokines in BALF compared to control group [8]: increases | total protein in bronchoalveolar lavage fluid (BALF) compared to control group [8]: increases | fraction of treated ABHD12(−/−) mice that died prior to sacrifice at day 10 ([8]; ip, 30 mg/kg): 30-40%
